Calls of active or inactive are those of the source. The rule behind the calls is not given here.

The subject of one test is Pyricularia grisea. The experiment in a line: Antifungal activity against Magnaporthe grisea. In kind it is functional, organism-based.
For the next test, the system named is NCI-H187. In words: Cytotoxicity against human NCI-H187 cells by resazurin microplate assay. In kind it is functional, cell-based. In a few lines: (§1)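 Resazurin microplate assay on human tumour cell lines: KB (oral epidermoid carcinoma), MCF-7 (breast cancer) and NCI-H187 (small-cell lung cancer).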
Test [1] deals with Mycobacterium tuberculosis. In words: Antituberculosis activity against Mycobacterium tuberculosis H37Ra. In kind it is functional, organism-based.
The test system of a further test is Vero. The experiment in a line: Cytotoxicity against african green monkey Vero cells after 8 days by green fluorescent protein microplate assay. Format: cell-based. To be noted: Chlorocebus sabaeus, 192 h. In a few lines:
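Vero cells (African green monkey kidney fibroblasts); cytotoxicity read by green fluorescent protein microplate assay (GFPMA).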

Another test concerns MCF7. The experiment in a line: Cytotoxicity against human MCF7 cells by resazurin microplate assay. In kind it is functional, cell-based. In a few lines:
as §1

The next test deals with KB. In words: Cytotoxicity against human KB cells by resazurin microplate assay. In kind it is functional, cell-based. In a few lines: as §1
(In general: The colour change of resazurin is a common sign of viable cells or microbes.)

The test system of the next test is Plasmodium falciparum. The experiment in a line: Antimalarial activity against Plasmodium falciparum K1. Format: functional, organism-based.
For another test, the system named is Candida albicans. In words: Antifungal activity against Candida albicans. In kind it is functional, organism-based.

For `C=C1CCC(=O)[C@@]2(C)CC[C@H](C(C)(C)O)C[C@H]12`, the outcome (in the test on Pyricularia grisea; in test [1]; in the test on Plasmodium falciparum; with Candida albicans) was inactive. In addition, the 50% inhibitory concentration (IC50) (in general, the concentration that gives 50% inhibition) in the test on NCI-H187 stood at 11 µM; with Vero, 32 µM; with MCF7, 20 µM; in the test on KB it was 32 µM.

With `COc1cccc2c1C(=O)c1c(O)c3c(c(O)c1C2=O)C[C@@](O)(C(=O)CO)C[C@@H]3O[C@H]1C[C@H](N)[C@H](O)[C@H](C)O1` [DOXORUBICIN], the IC50 with NCI-H187 was 0.25 µM; in the test on KB it was 0.28 µM.

As for `Cc1c2ccncc2c(C)c2c1[nH]c1ccccc12` [ELLIPTECINE], the figures for the half-inhibitory concentration (IC50) with NCI-H187, in the test on Vero and in the test with KB were 3.6 µM, 5.5 µM and 2.5 µM, respectively.

As to `C=C1CC[C@H](O)[C@@]2(C)CC[C@H](C(C)(C)O)C[C@H]12`, the result (in the test with Pyricularia grisea; in test [1]; in the test with Plasmodium falciparum; in the test on Candida albicans) was inactive. The IC50 in the test with NCI-H187, in the test on Vero, in the test with MCF7 and in the test on KB was above 210 µM each time.

As to `O=C/C=C/C=C1/C(=O)O[C@H](/C=C/CO)[C@H]1O` [EUTYPELLIN A], the result (in the test on Pyricularia grisea; in test [1]; in the test on Plasmodium falciparum; in the test on Candida albicans) was inactive. The IC50 with NCI-H187 turned out to be 12 µM; with Vero, 88 µM; in the test with MCF7, 84 µM; with KB, 38 µM.

In the case of `O=C1O[C@H](/C=C/CO)[C@@H](O)/C1=C\C=C\CO` [EUTYPELLIN B], the result (in the test with Pyricularia grisea; in test [1]; with Plasmodium falciparum; in the test with Candida albicans) was inactive. Besides, the half-maximal inhibitory concentration (IC50) with NCI-H187 was 206 µM; with Vero, above 221 µM; in the test on MCF7 it was above 221 µM; with KB, 144 µM.

Values taken from ChEMBL document CHEMBL1154263, “Gamma-lactones and ent-eudesmane sesquiterpenes from the endophytic fungus Eutypella sp. BCC 13199” (J Nat Prod, 2009).
